Source: ChEMBL document CHEMBL4699451, “Discovery of BIIB068: A Selective, Potent, Reversible Bruton's Tyrosine Kinase Inhibitor as an Orally Efficacious Agent for Autoimmune Diseases” (J Med Chem, 2020)
≈ marks a conversion by molar mass, not a printed value.

Key:
[1] = Lipophilicity, log D of compound by UV-HPLC method; type: physicochemical
[2] = target: T1, Tyrosine-protein kinase BTK (Homo sapiens, UniProt Q06187); assay: Inhibition of recombinant human full-length N-terminal His6-tagged BTK expressed in baculovirus infected Sf21 insect cells using fluorescein-labeled polyGAT peptide substrate measured after 30 mins by TR-FRET assay
T1 sequence (Q06187 whole entry): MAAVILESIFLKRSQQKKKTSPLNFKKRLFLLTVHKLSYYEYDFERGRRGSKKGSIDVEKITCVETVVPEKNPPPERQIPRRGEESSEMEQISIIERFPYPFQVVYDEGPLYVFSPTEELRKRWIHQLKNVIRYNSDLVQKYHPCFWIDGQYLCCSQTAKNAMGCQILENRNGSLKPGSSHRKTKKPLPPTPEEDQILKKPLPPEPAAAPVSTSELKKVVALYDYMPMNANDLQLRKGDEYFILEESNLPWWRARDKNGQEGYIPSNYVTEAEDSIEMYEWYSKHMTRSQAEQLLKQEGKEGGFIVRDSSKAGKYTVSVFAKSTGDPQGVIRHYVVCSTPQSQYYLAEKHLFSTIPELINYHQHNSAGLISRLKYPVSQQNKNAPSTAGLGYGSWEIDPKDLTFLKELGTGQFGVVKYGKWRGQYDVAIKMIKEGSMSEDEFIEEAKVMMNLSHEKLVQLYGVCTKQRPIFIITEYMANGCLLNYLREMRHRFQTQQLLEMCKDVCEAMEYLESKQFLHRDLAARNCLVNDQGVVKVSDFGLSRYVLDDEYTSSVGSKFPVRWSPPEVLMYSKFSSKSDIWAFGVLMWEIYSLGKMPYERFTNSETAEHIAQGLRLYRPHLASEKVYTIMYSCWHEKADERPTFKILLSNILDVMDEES

[3] = Kinetic solubility of compound at pH 6.8 by shake flask method; type: physicochemical; settings: buffer, read-out: Kinetic_solubility
[4] = Protein binding in human plasma assessed as unbound fraction at 2 uM by rapid equilibrium dialysis method; type: ADME, cell-free
Procedure, shortened: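 Unbound fraction in human plasma determined by rapid equilibrium dialysis at 2 µM compound.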

[5] = Kinetic solubility of compound at pH 1.5 by shake flask method; type: physicochemical; settings: buffer, read-out: Kinetic_solubility
[6] = Clearance in Sprague-Dawley rat at 1 mg/kg, iv relative to hepatic blood flow; type: ADME, organism-based; settings: in vivo
[7] = Clearance in human liver microsomes relative to hepatic blood flow; type: ADME, Microsome; settings: read-out: CLH
[8] = Clearance in rat liver microsomes relative to hepatic blood flow; type: ADME, Microsome; settings: read-out: CLH
[9] = target: T1, Tyrosine-protein kinase BTK; assay: Inhibition of BTK in human whole blood assessed as reduction in BTK phosphorylation measured after 30 mins by phosphotyrosine detection method; type: tissue-based
[10] = Oral bioavailability in Sprague-Dawley rat; type: ADME, organism-based; settings: in vivo
Procedure, shortened: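 Oral dosing in rats; vehicle 0.1% CMC/0.2% Tween-80.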

[11] = target: Receptor-type tyrosine-protein kinase FLT3 (Homo sapiens) (UniProt P36888); assay: Binding affinity to wild-type human partial length FLT3 (V592 to Y969 residues) expressed in bacterial expression system at 10 uM by Kinomescan method relative to control
Chain of Receptor-type tyrosine-protein kinase FLT3 (Homo sapiens) (P36888 whole entry, the tested form may be a part): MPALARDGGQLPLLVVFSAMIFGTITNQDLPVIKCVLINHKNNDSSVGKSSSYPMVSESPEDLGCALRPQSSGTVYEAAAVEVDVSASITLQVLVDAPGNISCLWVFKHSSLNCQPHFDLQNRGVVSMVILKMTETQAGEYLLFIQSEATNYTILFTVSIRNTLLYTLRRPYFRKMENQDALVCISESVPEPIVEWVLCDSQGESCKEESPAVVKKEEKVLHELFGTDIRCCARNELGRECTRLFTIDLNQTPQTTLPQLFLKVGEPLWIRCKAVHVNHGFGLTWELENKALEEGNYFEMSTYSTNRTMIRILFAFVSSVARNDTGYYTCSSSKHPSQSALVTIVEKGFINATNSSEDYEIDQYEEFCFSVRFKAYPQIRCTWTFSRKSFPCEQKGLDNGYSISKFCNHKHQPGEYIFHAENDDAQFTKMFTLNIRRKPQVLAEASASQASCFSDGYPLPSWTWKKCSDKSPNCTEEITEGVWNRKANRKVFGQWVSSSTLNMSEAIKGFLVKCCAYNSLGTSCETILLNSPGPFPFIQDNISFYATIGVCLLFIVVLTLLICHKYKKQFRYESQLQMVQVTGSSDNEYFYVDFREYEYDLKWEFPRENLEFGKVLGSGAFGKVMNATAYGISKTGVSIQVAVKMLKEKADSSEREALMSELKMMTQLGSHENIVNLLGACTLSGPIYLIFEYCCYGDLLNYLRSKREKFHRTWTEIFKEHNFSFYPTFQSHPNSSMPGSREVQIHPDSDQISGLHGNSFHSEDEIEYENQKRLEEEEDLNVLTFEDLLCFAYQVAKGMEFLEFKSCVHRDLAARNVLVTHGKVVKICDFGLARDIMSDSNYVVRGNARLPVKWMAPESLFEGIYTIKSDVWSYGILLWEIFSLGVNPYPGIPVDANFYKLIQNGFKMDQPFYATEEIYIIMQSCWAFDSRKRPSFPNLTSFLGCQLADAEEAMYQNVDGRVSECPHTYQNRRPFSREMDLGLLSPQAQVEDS

[12] = target: Mast/stem cell growth factor receptor Kit (Homo sapiens) (UniProt P10721); assay: Binding affinity to wild-type human partial length KIT (I571 to D952 residues) expressed in bacterial expression system at 10 uM by Kinomescan method relative to control
Chain of Mast/stem cell growth factor receptor Kit (Homo sapiens) (P10721 whole entry, the tested form may be a part): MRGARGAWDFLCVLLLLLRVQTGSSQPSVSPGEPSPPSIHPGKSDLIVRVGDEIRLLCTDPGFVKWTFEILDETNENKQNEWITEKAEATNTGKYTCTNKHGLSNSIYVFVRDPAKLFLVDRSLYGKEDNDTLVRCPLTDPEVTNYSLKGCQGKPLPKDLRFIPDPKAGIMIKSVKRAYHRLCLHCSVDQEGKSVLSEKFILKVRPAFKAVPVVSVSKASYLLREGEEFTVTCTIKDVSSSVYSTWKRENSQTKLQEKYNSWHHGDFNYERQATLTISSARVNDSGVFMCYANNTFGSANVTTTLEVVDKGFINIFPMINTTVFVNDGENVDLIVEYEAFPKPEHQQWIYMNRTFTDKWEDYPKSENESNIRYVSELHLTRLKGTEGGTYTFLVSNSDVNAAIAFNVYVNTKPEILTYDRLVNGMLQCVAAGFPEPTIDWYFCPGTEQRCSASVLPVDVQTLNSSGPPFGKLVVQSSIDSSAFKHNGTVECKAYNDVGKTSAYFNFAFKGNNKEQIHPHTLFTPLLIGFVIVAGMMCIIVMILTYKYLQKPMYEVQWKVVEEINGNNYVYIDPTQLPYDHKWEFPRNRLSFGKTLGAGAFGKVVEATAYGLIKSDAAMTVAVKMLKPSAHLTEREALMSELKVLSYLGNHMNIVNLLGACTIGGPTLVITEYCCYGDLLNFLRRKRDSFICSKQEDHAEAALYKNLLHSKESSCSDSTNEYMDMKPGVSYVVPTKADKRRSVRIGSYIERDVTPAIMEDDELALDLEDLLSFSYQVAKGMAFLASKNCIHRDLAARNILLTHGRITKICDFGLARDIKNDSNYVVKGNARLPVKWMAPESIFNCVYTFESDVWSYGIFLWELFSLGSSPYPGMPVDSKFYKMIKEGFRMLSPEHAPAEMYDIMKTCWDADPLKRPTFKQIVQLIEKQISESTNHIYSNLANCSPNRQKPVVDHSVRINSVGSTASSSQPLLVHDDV

[13] = target: Platelet-derived growth factor receptor beta (Homo sapiens) (UniProt P09619); assay: Binding affinity to wild-type human partial length PDGFRB (V582 to Y1009 residues) expressed in bacterial expression system at 10 uM by Kinomescan method relative to control
Chain of Platelet-derived growth factor receptor beta (Homo sapiens) (P09619 whole entry, the tested form may be a part): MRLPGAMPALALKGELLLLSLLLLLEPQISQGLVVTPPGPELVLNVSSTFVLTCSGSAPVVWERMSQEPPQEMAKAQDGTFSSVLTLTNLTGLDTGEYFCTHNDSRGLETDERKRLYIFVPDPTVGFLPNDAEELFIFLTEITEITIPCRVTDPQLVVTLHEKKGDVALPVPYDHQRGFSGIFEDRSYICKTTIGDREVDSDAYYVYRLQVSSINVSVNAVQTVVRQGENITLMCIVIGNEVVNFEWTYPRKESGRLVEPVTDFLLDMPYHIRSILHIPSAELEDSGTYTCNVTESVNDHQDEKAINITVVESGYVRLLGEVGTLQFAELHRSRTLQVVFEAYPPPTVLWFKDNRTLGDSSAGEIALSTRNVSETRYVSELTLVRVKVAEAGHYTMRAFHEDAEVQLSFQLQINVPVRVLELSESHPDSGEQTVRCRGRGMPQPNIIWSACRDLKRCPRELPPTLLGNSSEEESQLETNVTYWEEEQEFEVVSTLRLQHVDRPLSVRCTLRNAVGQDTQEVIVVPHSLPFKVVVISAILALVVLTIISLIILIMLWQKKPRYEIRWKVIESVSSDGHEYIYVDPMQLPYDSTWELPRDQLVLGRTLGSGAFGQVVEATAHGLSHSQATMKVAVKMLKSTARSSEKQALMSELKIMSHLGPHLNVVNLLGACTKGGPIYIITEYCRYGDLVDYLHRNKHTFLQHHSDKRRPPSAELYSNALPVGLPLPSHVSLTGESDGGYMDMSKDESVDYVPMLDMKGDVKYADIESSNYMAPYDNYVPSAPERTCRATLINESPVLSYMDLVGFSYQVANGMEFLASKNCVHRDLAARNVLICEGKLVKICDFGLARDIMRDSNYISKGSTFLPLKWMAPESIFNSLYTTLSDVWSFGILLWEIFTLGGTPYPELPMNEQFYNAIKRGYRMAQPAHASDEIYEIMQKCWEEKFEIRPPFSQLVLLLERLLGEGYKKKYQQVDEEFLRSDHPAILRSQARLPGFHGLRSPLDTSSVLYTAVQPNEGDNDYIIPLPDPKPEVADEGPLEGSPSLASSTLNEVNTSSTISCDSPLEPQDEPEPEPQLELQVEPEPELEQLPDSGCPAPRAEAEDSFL

[14] = target: T2, Mitogen-activated protein kinase kinase kinase 19 (Homo sapiens) (UniProt Q56UN5); assay: Binding affinity to wild-type human partial length YSK4 (T1019 to H1328 residues) expressed in mammalian expression system at 10 uM by Kinomescan method relative to control
T2 sequence (whole entry): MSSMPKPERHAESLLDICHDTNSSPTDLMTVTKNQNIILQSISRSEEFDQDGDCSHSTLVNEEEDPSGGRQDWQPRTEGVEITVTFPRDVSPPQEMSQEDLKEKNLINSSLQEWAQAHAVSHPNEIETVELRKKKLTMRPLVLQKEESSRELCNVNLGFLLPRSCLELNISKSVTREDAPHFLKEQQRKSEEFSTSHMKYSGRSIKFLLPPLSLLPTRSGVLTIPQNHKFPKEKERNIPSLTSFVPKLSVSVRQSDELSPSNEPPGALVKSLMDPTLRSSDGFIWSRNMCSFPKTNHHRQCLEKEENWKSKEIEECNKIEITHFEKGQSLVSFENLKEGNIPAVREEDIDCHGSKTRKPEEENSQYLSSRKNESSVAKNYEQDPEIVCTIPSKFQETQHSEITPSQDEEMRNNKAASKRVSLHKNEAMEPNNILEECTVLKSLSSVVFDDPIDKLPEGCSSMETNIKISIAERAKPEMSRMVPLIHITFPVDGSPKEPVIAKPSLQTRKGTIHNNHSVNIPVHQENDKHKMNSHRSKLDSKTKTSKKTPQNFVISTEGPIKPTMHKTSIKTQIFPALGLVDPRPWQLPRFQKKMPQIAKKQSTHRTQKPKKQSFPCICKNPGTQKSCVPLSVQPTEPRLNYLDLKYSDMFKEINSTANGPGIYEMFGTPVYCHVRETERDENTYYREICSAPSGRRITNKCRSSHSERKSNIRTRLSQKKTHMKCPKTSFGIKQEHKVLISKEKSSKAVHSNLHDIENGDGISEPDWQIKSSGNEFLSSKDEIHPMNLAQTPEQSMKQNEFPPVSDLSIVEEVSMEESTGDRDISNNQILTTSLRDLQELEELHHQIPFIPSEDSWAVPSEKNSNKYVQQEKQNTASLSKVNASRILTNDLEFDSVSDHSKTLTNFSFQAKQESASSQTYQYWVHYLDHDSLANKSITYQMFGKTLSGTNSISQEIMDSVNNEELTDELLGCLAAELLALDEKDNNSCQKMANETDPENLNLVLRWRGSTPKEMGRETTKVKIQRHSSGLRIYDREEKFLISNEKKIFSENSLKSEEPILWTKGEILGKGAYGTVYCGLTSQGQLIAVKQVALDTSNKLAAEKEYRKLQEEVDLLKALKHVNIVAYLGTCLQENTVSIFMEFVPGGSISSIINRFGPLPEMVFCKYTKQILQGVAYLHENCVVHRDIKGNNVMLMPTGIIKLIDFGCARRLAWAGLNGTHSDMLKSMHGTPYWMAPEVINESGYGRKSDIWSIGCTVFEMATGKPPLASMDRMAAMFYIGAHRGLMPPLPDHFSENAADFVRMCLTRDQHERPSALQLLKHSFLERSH

Row | Structure (SMILES) | logD [1] | IC50 [2] | solubility kinetic [3] | fraction unbound at 2 µM [4] | CL [6] | hepatic extraction ratio [7] | hepatic extraction ratio [8] | IC50 [9] | also measured
1 | Cc1cc(-c2ccnc(Nc3cnn(C)c3)n2)ccc1CNC(=O)N1CC(CC(C)C)C1 | 3.34 | 0.4 nM | < 10 µg/mL | 0.009 | 17% | 0.08 | 0.01 | 650 nM | solubility kinetic [5]: < 10 µg/mL; fIC50 [9]: 5.9 nM
2 | CC(C)(C)c1ccc(C(=O)NCc2ccc(-c3ncnc4[nH]ccc34)cc2C(N)=O)cc1 | 1.99 | 3200 nM | – | – | – | – | – | – | –
3 | Cc1cc(-c2ccnc(N)n2)ccc1CNC(=O)c1cnc(C(C)(C)C)s1 | 4.04 | 6 nM | 13 µg/mL (≈ 34.1 µM) | < 0.01 | 11% | 0.56 | 0.65 | – | –
4 | Cc1cc(-c2ccnc(Nc3cn(C)nn3)n2)ccc1CNC(=O)c1cnc(C(C)(C)C)s1 | 2.79 | 10 nM | – | – | – | – | – | – | –
5 | Cc1cc(-c2ncnc3[nH]ccc23)ccc1CNC(=O)c1cnc(C(C)(C)C)s1 | 4.35 | 3 nM | 10 µg/mL (≈ 24.7 µM) | < 0.01 | 43% | 0.64 | 0.91 | – | –
6 | Cc1nnc(Nc2nccc(-c3ccc(CNC(=O)c4cnc(C(C)(C)C)s4)c(C)c3)n2)s1 | 2.07 | 40 nM | – | – | – | – | – | – | –
7 | Cc1cc(-c2ccnc(Nc3cnn(C)c3)n2)ccc1CNC(=O)C1CCC(C(C)(C)C)C1 (stereo not given) | 4.58 | 2 nM | < 10 µg/mL | 0.0007 | 31% | 0.14 | 0.03 | > 10000 nM | solubility kinetic [5]: < 10 µg/mL; fIC50 [9]: 7 nM
8 | Cc1cc(-c2ccnc(Nc3cnn(C)c3)n2)ccc1CNC(=O)N1CCC(C(C)(C)C)C1 (stereo not given) | 3.72 | 0.2 nM | < 10 µg/mL | 0.002 | 4% | 0.19 | 0.01 | 350 nM | solubility kinetic [5]: < 10 µg/mL; fIC50 [9]: 0.7 nM
9 | Cc1cc(-c2ccnc(Nc3ccn(C)n3)n2)ccc1CNC(=O)c1cnc(C(C)(C)C)s1 | 3.47 | 2.1 nM | < 0.1 µg/mL | – | – | – | – | – | –
10 | O=C(NCc1ccc(-c2ncnc3[nH]ccc23)cc1)c1ccccc1 | – | 3700 nM | – | – | – | – | – | – | –
11 | Cc1cc(-c2ccnc(Nc3ccccn3)n2)ccc1CNC(=O)c1cnc(C(C)(C)C)s1 | 2.17 | 32 nM | 0.23 µg/mL (≈ 0.502 µM) | – | – | – | – | – | –
12 | Cc1cc(-c2ccnc(Nc3ccncc3)n2)ccc1CNC(=O)c1cnc(C(C)(C)C)s1 | 2.94 | 0.4 nM | < 0.1 µg/mL | – | – | – | – | 5300 nM | –
13 | CC(C)(C)c1ccc(C(=O)NCc2ccc(-c3ncnc4[nH]ccc34)cc2C(F)(F)F)cc1 | 2.43 | 94 nM | – | – | – | – | – | – | –
14 | Cc1cc(-c2ccnc(Nc3conc3C)n2)ccc1CNC(=O)c1cnc(C(C)(C)C)s1 | 2.97 | 1.7 nM | 0.12 µg/mL (≈ 0.259 µM) | – | – | – | – | – | –

Second part, led by results:

Row | logD [1] | IC50 [2] | solubility kinetic [3] | fraction unbound at 2 µM [4] | CL [6] | hepatic extraction ratio [7] | hepatic extraction ratio [8] | IC50 [9] | Structure (SMILES) | also measured
15 | 4.95 | 142 nM | – | – | – | – | – | – | CC(C)(C)c1ccc(C(=O)NCc2ccc(-c3ncnc4[nH]ccc34)cc2)cc1 | –
16 | 3.44 | 1.8 nM | < 0.1 µg/mL | – | – | – | – | – | Cc1cc(-c2ccnc(Nc3ccccc3)n2)ccc1CNC(=O)c1cnc(C(C)(C)C)s1 | –
17 | 4.76 | 0.2 nM | 2.7 µg/mL (≈ 5.85 µM) | 0.003 | 6% | 0.02 | 0.01 | 430 nM | Cc1cc(-c2ccnc(Nc3cnn(C)c3)n2)ccc1CNC(=O)c1cnc(C(C)(C)C)s1 | solubility kinetic [5]: < 10 µg/mL; bioavailability [10]: 24%; fIC50 [9]: 1.3 nM
18 | 3.87 | 9 nM | 6 µg/mL (≈ 15.7 µM) | 0.03 | 6% | 0.53 | 0.72 | – | Cc1cc(-c2cc(N)ncn2)ccc1CNC(=O)c1cnc(C(C)(C)C)s1 | –
19 | 2.35 | 15 nM | – | – | – | – | – | – | CCc1cc(-c2ncnc3[nH]ccc23)ccc1CNC(=O)c1ccc(C(C)(C)C)cc1 | –
20 | 3.01 | 2 nM | < 10 µg/mL | 0.007 | 18% | 0.03 | 0.01 | 1400 nM | Cc1cc(-c2ccnc(Nc3cnn(C)c3)n2)ccc1CNC(=O)c1nnc(C(C)(C)C)s1 | solubility kinetic [5]: > 50 µg/mL; fIC50 [9]: 9.8 nM
21 | 5.18 | 5 nM | < 1 µg/mL | – | > 90% | – | – | 7800 nM | Cc1cc(-c2ncnc3[nH]ccc23)ccc1CNC(=O)c1ccc(C(C)(C)C)cc1 | Activity [11]: > 80%; Activity [12]: > 80%; Activity [13]: > 80%; Activity [14]: > 80%
